Experimental data from different studies.
Each line is one published result; the experiments were not run side by side. ≈ marks a conversion by molar mass, not a printed value.

SMILES | target or system | assay | system | conditions | measurement | result
C[C@H]1COc2c(N3CCN(C)CC3)c(F)cc3c(=O)c(C(=O)O)cn1c23 | Escherichia coli | microbial growth | ATCCBAA2452 | drug-resistant strain | MIC | ≤ 0.03 µg/mL
CC(=O)NC[C@H]1CN(c2ccc(N3CCOCC3)c(F)c2)C(=O)O1 | Staphylococcus aureus | microbial growth, broth dilution | ATCC43300 MRSA | – | MIC | 2.3 µg/mL
C[C@@H](N)[C@H](O)CCCCCCCC(=O)CCCCCCCCCCCCCC[C@@H](O[C@@H]1O[C@H](CO)[C@H](O)[C@H](O)[C@H]1O)[C@@H](C)N | Escherichia coli | microbial growth, resazurin | ATCC10536 | 50 µM | inhibition | 100%
N.N.[Cl][Pt][Cl] | HBL1 | cell growth or viability, ATP luminescence | – | 10 µM, 72 h | inhibition | 100%
Cc1sc2c(c1C)C(c1ccc(Cl)cc1)=N[C@H](CC(=O)OC(C)(C)C)c1nnc(C)n1-2 | HBL1 | cell growth or viability, ATP luminescence | – | 1 µM, 5 days | viability | 110%
CO/N=C(\C(=O)N[C@@H]1C(=O)N2C(C(=O)O)=C(COC(C)=O)CS[C@H]12)c1csc(N)n1 | Escherichia coli | microbial killing | ATCC 8739, ATCC8739 | – | MBC | 1 µM (≈ 0.455 µg/mL)
N.N.[Cl][Pt][Cl] | BEAS-2B | cell growth or viability, MTT | – | 24 h | IC50 | 103 µM
C[C@@H](O)[C@H]1C(=O)N2C(C(=O)O)=C(S[C@@H]3CN[C@H](C(=O)N(C)C)C3)[C@H](C)[C@H]12 | Escherichia coli | microbial growth | ATCCBAA2452 | drug-resistant strain | MIC | > 8 µg/mL
CN1C(=O)/C(=N\Nc2ncc(-c3cc4ccccc4oc3=O)s2)c2cc(Cl)ccc21 | Staphylococcus aureus | microbial growth, broth dilution | ATCC43300 MRSA | – | MIC | 1.3 µg/mL
CCn1cc(C(=O)O)c(=O)c2cc(F)c(N3CCNCC3)cc21 | Escherichia coli | microbial killing | ATCC 8739, ATCC8739 | – | MBC | 0.25 µM (≈ 0.0798 µg/mL)
NC[C@H]1OB(O)c2c(OCCCO)cccc21 | Escherichia coli | microbial growth | ATCC25922 | 16 h | MIC | 1.56 µM
